RAD52 inh – RAD52 (human) annealing inhibition | P43351 | recombinant RAD52 DNA annealing, FRET fluorescence | inhibition, % at 18.7 µM | hit rate 0.46% among 360,000 | AID 651710;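 active = every replicate showing at least 50% inhibition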
S100A4 MyoIIA – blocks human S100A4 binding to myosin IIA peptide; P26447; S100A4/TAMRA-MyoIIA peptide fluorescence polarization; inhibition, % at 10.7 µM; hit rate 0.14% among 360,000; AID 652163;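 active = mean inhibition of at least 70% across replicates, with every replicate also reaching that level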
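incubation = readout 5 min after mixing, signal stable up to 60 min | system = S100A4 monomer protein | buffer or medium = HEPES pH 7.2 with CaCl2, KCl, NaCl, DTT, Triton | benchmarks = neutral control DMSO, positive control TFP | also added = fluorescent myosin IIA peptide, 5 nM | compound dosing = one concentration per compound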
RAD54 branch – blocks human RAD54 Holliday junction branch migration; hit rate 0.14% among 360,000; FAM/BHQ fluorescence; inhibition, % at 10.4 µM; AID 602329;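 active = mean normalized replicate activity at least 40 and at least half of replicates scoring 40 or more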;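 also: inhibitors cause a drop in the FAM fluorescence signal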
Target sequence (Q92698 whole entry, looked up): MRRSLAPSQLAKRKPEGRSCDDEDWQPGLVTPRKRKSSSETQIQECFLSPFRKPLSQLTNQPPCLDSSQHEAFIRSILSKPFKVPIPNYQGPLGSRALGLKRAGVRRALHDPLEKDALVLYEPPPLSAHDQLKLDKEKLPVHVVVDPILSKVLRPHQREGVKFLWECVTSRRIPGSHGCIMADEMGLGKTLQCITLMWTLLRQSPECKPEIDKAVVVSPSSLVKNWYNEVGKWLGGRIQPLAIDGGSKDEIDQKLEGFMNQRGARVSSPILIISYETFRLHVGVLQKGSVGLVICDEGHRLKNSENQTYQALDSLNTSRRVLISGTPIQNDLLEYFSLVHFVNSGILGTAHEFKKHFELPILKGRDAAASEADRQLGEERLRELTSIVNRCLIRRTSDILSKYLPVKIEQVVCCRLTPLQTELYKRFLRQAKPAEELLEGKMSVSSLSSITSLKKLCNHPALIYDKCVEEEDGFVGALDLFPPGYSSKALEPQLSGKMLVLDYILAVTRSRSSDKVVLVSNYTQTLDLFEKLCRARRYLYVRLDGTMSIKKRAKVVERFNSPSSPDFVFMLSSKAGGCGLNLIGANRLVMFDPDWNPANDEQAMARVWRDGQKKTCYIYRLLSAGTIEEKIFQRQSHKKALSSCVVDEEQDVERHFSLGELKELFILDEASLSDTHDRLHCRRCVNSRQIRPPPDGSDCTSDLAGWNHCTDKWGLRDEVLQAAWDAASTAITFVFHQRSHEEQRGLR
AF4-AF9 inh – MLL-AF4/AF9 protein interaction inhibition; inhibition, % at 10 µM; AlphaScreen, biotin-AF4 peptide binding to FLAG-AF9; AID 651704; P42568; hit rate 0.47% among 350,000;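 active = every replicate reaching a set inhibition limit, whatever the replicate mean, cut at about 25% in these data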
dFosB act – activators of mouse delta FosB homodimer; purified delta FosB, TAMRA-CDK5 oligo fluorescence polarization; percent of positive-control signal above neutral wells; AID 493131; activation, % at 25 µM; hit rate 0.99% among 340,000; P13346;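 active = mean activation above about 17%, with every replicate also reaching it, limit read from the data, passing the limit was not always enough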
Numbers stand for hits; n = inactive; x = no result shown; ! = repeats disagree. A selection: hits, their analogues and other compounds. The true share with any hit is near 1.5%.

SMILES	RAD52 inh	S100A4 MyoIIA	RAD54 branch	AF4-AF9 inh	dFosB act
CN1C(=O)c2cc(NC(=O)C3CC3)ccc2OC[C@H]2O[C@H](CC(=O)NCCN3CCCC3)CC[C@H]21	n	n	n	n	x
C[C@@H]1CN([C@H](C)CO)C(=O)c2cc(NC(=O)Nc3cccc4ccccc34)ccc2O[C@H]1CN(C)S(=O)(=O)c1ccc(Cl)cc1	n	n	n	n	x
CN(C)CC#Cc1ccc([C@H]2[C@@H](CO)N3CCCCN(C(=O)Nc4ccccc4F)C[C@H]23)cc1	70	n	n	n	x
COc1cc(N=Nc2ccc3ccccc3c2)ccc1O	n	n	n	29	n
CCN(CC)CCN(C(=O)c1ccc2c(c1)CCCC2)c1nc2cc(OC)c(OC)cc2s1	x	x	n	x	n
C[C@H](CO)N1C[C@H](C)[C@@H](CN(C)C(=O)[C@H](Cc2ccccc2)N(C)C)OCc2ccccc2-c2c(n(C)c3ccccc23)C1=O	n	n	n	37	x
CN(C)c1nc(N/N=C/c2ccccc2O)nc(Nc2ccc(F)cc2)n1	n	n	x	n	60.5
C[C@@H]1CN([C@H](C)CO)C(=O)Cc2cc(N(C)C)ccc2O[C@@H]1CN(C)Cc1ccc(Oc2ccccc2)cc1	n	n	n	51	x
Oc1ccc(/C=N/Nc2ccnc3cc(Cl)ccc23)cc1O	n	n	x	n	109
CCN(CC)CCN(C(=O)c1cccc(N2C(=O)CCC2=O)c1)c1nc2cc3c(cc2s1)OCO3	n	n	n	n	n
CC(=O)Oc1cc2c3c(c1)/C(=C1/SC(=S)NC1=O)C(=O)N3C(C)(C)C=C2C	n	n	x	30.1	n
COc1ccccc1CNC(=O)C(NS(=O)(=O)c1ccc2c(c1)OCCO2)C(C)C (stereo unspecified)	x	x	n	x	28.2
COCC(=O)N(C)C[C@@H]1Oc2ncc(C3=CCCC3)cc2C(=O)N([C@@H](C)CO)C[C@H]1C	n	n	n	n	x
C[C@H](CO)N1C[C@H](C)[C@@H](CN(C)Cc2ccc(C(=O)O)cc2)OCCCC[C@H](C)Oc2ccc(NS(=O)(=O)c3ccc(F)cc3)cc2C1=O	n	n	n	n	x
O=C(COC(=O)c1cc(S(=O)(=O)Nc2ccccc2Cl)ccc1O)Nc1ccc(F)c(F)c1F	n	n	n	n	24.7
Cc1ccc(C=Nc2ccc(N(C)C)cc2)o1	n	n	n	58.5	n
C[C@@H]1CN([C@H](C)CO)C(=O)Cc2cc(NS(=O)(=O)c3ccc(F)cc3)ccc2O[C@@H]1CN(C)Cc1ccc(C(=O)O)cc1	n	n	n	n	x
Nc1nc(CSC(=S)N2CCOCC2)nc(Nc2ccccc2)n1	x	x	n	x	n
O=C(Nc1ccc(NC(=O)c2ccc(Cl)cc2Cl)cc1)c1ccc2c(c1)OCO2	n	n	n	n	n
CN(C)C(=O)[C@@H]1[C@@H](CO)[C@@H]2Cn3c(ccc(C4=CCCCC4)c3=O)[C@@H]2N1C(=O)c1ccccc1F	n	n	n	n	x
O=C(C[C@@H]1C[C@@H]2c3cc(NC(=O)CC4CC4)ccc3O[C@@H]2[C@H](CO)O1)NCCc1ccccc1	n	n	n	n	x
COc1ccc(-c2ccc(C(=O)NCc3ccccc3)c3occc23)c(C)c1	n	n	n	n	x
C[C@H]1CN([C@@H](C)CO)S(=O)(=O)c2ccc(C3=CCCCC3)cc2O[C@@H]1CN(C)Cc1ccccc1F	n	n	n	n	x
C[C@@H]1CCCCO[C@H](CN(C)C(=O)Nc2ccc(F)cc2)[C@@H](C)CN([C@@H](C)CO)C(=O)c2cc(NS(=O)(=O)c3cccs3)ccc2O1	n	n	x	n	x
CC(C)C#Cc1ccc([C@H]2[C@@H](CO)N(C(=O)c3cccc(F)c3)[C@H]2C#N)cc1	n	109	n	n	x
SMILES	RAD52 inh	S100A4 MyoIIA	RAD54 branch	AF4-AF9 inh	dFosB act
CCCNc1c(NS(=O)(=O)c2ccc(C)c(C)c2)c(=O)oc2ccccc12	n	n	n	n	n
Cc1cc(-c2nn(-c3ccccc3F)cc2CN2CCN(c3ccncc3)CC2)c(C)s1	n	n	n	32	n
Cn1c(=O)c(Nc2ccc(O)cc2)c2c3c(cccc31)C(=O)c1ccccc1-2	n	n	x	29	n
COc1ccccc1C#Cc1ccc([C@H]2[C@@H](CO)N3CCCCN(C(=O)C4CCC4)C[C@@H]23)cc1	n	n	n	n	x
NC(Cc1ccccc1)c1csc(NC(=O)Nc2ccccc2Oc2ccccc2)n1 (stereo unspecified)	n	n	n	n	x
C[C@@H]1CN([C@H](C)CO)C(=O)c2ccccc2-c2ccccc2CO[C@H]1CN(C)C(=O)Oc1ccccc1	n	94	n	n	x
O=C(O)c1ccc(N2CCc3ccccc32)c([N+](=O)[O-])c1	n	n	n	n	n
COc1ccc(Cn2c(CCC(=O)Nc3ccccc3)nc3cccnc32)cc1	x	x	x	x	n
C[C@H]1CN([C@@H](C)CO)C(=O)c2cc(NC(=O)Nc3ccc(C(F)(F)F)cc3)ccc2O[C@@H]1CN(C)S(=O)(=O)c1ccc(Cl)cc1	n	n	n	n	x
COc1ccc2c3c(n(C)c2c1)[C@@H](CO)N(C(=O)Nc1ccc(F)cc1)CC31CCN(C)CC1	n	82	x	n	x
c1cc(Nc2cccc3nccnc23)c2nccnc2c1	n	n	n	25.7	n
C[C@@H]1CN([C@H](C)CO)C(=O)c2cc(NS(=O)(=O)c3ccc(F)cc3)ccc2O[C@@H](C)CCCCO[C@@H]1CN(C)C(=O)NC1CCCCC1	n	120.0	n	n	x
C[C@@H]1CN([C@H](C)CO)C(=O)c2c(c3ccccc3n2C)-c2ccccc2CO[C@H]1CN(C)C(=O)CCN(C)C	57	n	n	n	x
Nc1ccc(Cc2ccc(N)c(O)c2)cc1O	n	n	x	n	44
COc1cccc(NC(=O)Cn2nc(Cc3cccnc3)c3ccccc3c2=O)c1	n	n	n	n	n
COc1ccc(-c2ccc(C(=O)NCc3ccc(N4CCN(C)CC4)cc3)c3occc23)c(C)c1	n	n	n	36.9	x
Cc1noc(C)c1S(=O)(=O)Nc1ccc2c(c1)C(=O)N([C@@H](C)CO)C[C@H](C)[C@@H](CN(C)S(=O)(=O)c1ccc(F)cc1)OCCCC[C@H](C)O2	75	n	n	n	x
CCCCCn1c(=N)n(CC(O)COc2ccccc2OC)c2ccccc21 (stereo unspecified)	n	n	n	50!	n
Cc1cc(C)nc(N/N=C/c2cc3c(cc2[N+](=O)[O-])OCO3)n1	n	n	x	n	n
Brc1ccc(-c2ccc(/C=N/Nc3nc4ccccc4[nH]3)o2)cc1	n	n	n	n	39
COCCn1c(=NC(=O)c2cc(Cl)sc2Cl)sc2cc(S(N)(=O)=O)ccc21	x	x	n	x	n
CCOc1c(Br)cc(Br)cc1/C=C1\SC(N)=NC1=O	n	n	n	n	25.0
O=C(C[C@@H]1CC[C@@H]2[C@H](COC[C@@H](O)CN2Cc2ccc(Cl)cc2)O1)NCCc1ccccc1	n	n	n	n	x

Bioassay records: PubChem, Broad Institute
